MEKK2 mut-MEK5 = MEK5 binding signal on mutant MEKK2 PB1, primary screen, biochemical, multiplex bead flow cytometry, Alexa488-MEK5 | Alexa488-MEK5 binding to MEKK2 mutant | percent response, % at 10 µM | 0.35% of 290,000 active; in the data active means percent response above about 24%, passing the limit was not always enough
Lipid droplet = inhibitors of hepatocyte lipid droplet formation, primary screen, imaging, high-throughput imaging, BODIPY stain | AML12 mouse hepatocytes, oleate lipid droplets | inhibition, % at 6.5 µM | 0.4% of 240,000 active;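 active means lipid droplet intensity inhibited by at least 50%, with more than 500 cells counted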
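Assay system: AML12 hepatocytes (mouse); Probe or stimulus: oleic acid at 100 µM to induce lipid droplet formation; Dosing: compound at 6.5 µM only; Schedule: compound with oleate, overnight; Detection: fluorescence imaging, 20x objective, two fields per well; Measure: % inhibition of lipid droplet signal.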
MEKK2 WT-MEK5 = modulators of MEK5 binding to wildtype MEKK2, primary screen, biochemical, multiplex bead flow cytometry, Alexa488-MEK5; Mitogen-activated protein kinase kinase kinase 2 (Homo sapiens), Q9Y2U5; Alexa488-MEK5 binding to MEKK2 WT; actives lie on both sides; binding response (% of control), % at 10 µM; 1.1% of 290,000 active; in the data active means binding response below about 67% or above about 130%
MEKK3 PB1 HTS = modulators of MEKK3-MEK5 PB1 binding, primary screen, biochemical, wildtype MEKK3, multiplex bead flow cytometry, Alexa488-MEK5. Mitogen-activated protein kinase kinase kinase 3 (Homo sapiens), Q99759. bead-based flow cytometry, Alexa488-MEK5 binding to MEKK3; actives lie on both sides; 0 = blocked by unlabeled MEK5, 100 = vehicle. binding response (% of control), % at 10 µM. 1.4% of 290,000 active;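 active means binding response more than 3 SD above or below the average of its plate-row segment, actives on both sides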;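 further: Alexa488 bead fluorescence after subtracting the streptavidin-only scavenger bead signal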
Target sequence (Q99759 whole entry, looked up): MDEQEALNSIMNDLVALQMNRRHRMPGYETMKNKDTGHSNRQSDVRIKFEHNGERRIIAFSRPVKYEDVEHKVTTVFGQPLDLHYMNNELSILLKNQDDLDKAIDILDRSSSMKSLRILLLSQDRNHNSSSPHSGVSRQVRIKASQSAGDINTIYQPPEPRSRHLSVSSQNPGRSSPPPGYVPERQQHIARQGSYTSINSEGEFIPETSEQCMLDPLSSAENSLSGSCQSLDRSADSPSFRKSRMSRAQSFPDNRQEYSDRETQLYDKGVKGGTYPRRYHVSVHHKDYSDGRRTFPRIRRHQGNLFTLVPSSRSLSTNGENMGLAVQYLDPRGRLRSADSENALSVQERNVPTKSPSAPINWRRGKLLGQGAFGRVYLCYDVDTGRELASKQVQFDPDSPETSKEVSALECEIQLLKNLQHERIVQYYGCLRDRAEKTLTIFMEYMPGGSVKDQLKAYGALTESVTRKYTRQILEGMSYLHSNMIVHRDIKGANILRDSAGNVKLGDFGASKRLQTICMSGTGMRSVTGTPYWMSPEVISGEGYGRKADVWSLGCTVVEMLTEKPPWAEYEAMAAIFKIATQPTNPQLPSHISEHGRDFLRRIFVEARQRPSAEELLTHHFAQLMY
MEKK2wt confirm = modulators of MEK5 binding to wildtype MEKK2, confirmation, biochemical, single concentration, multiplex bead flow cytometry | AID 1892, 2009 | binding response (% of control), % at 10 µM | Alexa488-MEK5 binding to MEKK2 WT; actives lie on both sides | shares compounds with MEKK3 PB1 HTS | 2.4% of 5,900 active; in the data active means binding response below about 16% or above about 210%; inactive means in between
MEKK2mut confirm = mutant MEKK2 PB1-MEK5 binding signal retest – biochemical, single concentration, multiplex bead flow cytometry, confirmation | percent response, % at 10 µM | Alexa488-MEK5 binding to MEKK2 mutant | shares compounds with MEKK3 PB1 HTS | 2% of 5,900 active; in the data active means percent response mostly above about 71%, no sharp cut-off; inactive means mostly below about 38%;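 further: higher means compound restores mutant binding toward wildtype level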
MEKK3-MEK5 inh = MEKK3 wild-type PB1 binding to MEK5, inhibitors, confirmation, biochemical, bead multiplex flow cytometry, single concentration, wildtype | shares compounds with MEKK3 PB1 HTS | Alexa488-MEK5 binding to MEKK3; active compounds read low | binding response (% of control), % at 10 µM | 1.8% of 5,900 active | AID 1894, 2009;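 active means binding response below 72% of control, or above a set upper limit, though filed actives all read lower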;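 further: lower values mean stronger disruption of MEK5 binding to MEKK3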
Of the large screens only hits and unclear results are named; the others gave an inactive call (follow-up assays come after a bar, where shown); [ ] = dose if it differs, or a comment. The list is not random: actives were taken first. Their share in the collection is about 2.6%.

COc1ccc(C23CC4CC(CC(C4)C2)C3)cc1C(=O)NCCN(C)C	MEKK2 WT-MEK5 140.0 (no result: Lipid droplet) | MEKK2wt confirm inactive | MEKK2mut confirm inactive | MEKK3-MEK5 inh inactive
Cc1ccc(CNC(=O)c2ccc(Br)o2)cc1	none
Oc1cccc2ccc[n+](CC(O)Cn3c4ccccc4c4ccccc43)c12 (configuration not stated)	none
Cc1cc(C)nc(NN2C(=O)/C(=C/c3ccccc3)SC2=S)n1	none (no result: Lipid droplet)
CC(=O)c1cccc(NS(C)(=O)=O)c1	none
Cc1ccc(NC(=S)N(Cc2ccco2)C2CCN(C(C)C)CC2)cc1	MEKK3 PB1 HTS 132 | MEKK2wt confirm inactive | MEKK2mut confirm inactive | MEKK3-MEK5 inh inactive
NC1=NC[C@@H](Cc2ccc(O)cc2)N1CCCCC1CCCCC1	MEKK2 WT-MEK5 134 | MEKK2wt confirm inactive | MEKK2mut confirm inactive | MEKK3-MEK5 inh inactive
COC(=O)CCC(=O)OC1(C)C(=O)C2=CN(CC(C)C)C(c3ccc(OC)cc3)=CC2=C(Br)C1=O (configuration not stated)	MEKK2 WT-MEK5 -7.0[inhibitor] (no result: Lipid droplet) | MEKK2wt confirm inactive | MEKK2mut confirm inactive | MEKK3-MEK5 inh 71.0
COCCN(C(=S)Nc1cccc(OC)c1)C1CCN(C(C)C)CC1	MEKK3 PB1 HTS 137 | MEKK2wt confirm inactive | MEKK2mut confirm inactive | MEKK3-MEK5 inh inactive
O=C(Cn1cnc2ccccc2c1=O)Nc1nnc(SCc2ccc(Cl)cc2)s1	MEKK2 WT-MEK5 32[inhibitor], MEKK3 PB1 HTS 35[inhibitor] | MEKK2wt confirm inactive | MEKK2mut confirm inactive | MEKK3-MEK5 inh inactive
COc1cccc(N2C(=NC(=O)c3ccccc3)SC3CS(=O)(=O)CC32)c1 (configuration not stated)	none
CC1COC(C)(CC(=O)NN2C(=O)c3ccccc3C2=O)O1 (configuration not stated)	none
O=C(NCC1CCCCC1)c1ccc(F)cc1Cl	none
CC(=O)C1=C(O)C(=O)N(c2ccc(Br)cc2)C1c1ccc(Br)cc1 (configuration not stated)	none
COc1ccc(N2C(=O)CSC2c2cccc(F)c2)cc1 (configuration not stated)	none
COc1ccc(CN(C)C(C)C(=O)Nc2ccc([N+](=O)[O-])cc2Cl)cc1OC (configuration not stated)	none
COc1cc(C(C)=O)ccc1COc1ccc(C(=O)O)cc1OC	none
COCCCNC(=O)c1cc2cc([N+](=O)[O-])cc(OC)c2oc1=O	MEKK3 PB1 HTS 39[inhibitor] | MEKK2wt confirm inactive | MEKK2mut confirm inactive | MEKK3-MEK5 inh inactive
CCn1c(O)c(/C=C/C=C/C=Nc2ccccc2)sc1=S	MEKK2 WT-MEK5 59[inhibitor] | MEKK2wt confirm inactive | MEKK2mut confirm inactive | MEKK3-MEK5 inh inactive
Cc1ccc([N+](=O)[O-])c(OCCN2CCCCCC2)c1	none
COc1cccc(NC(=O)c2ccccc2Oc2ccccc2)c1	none (no result: Lipid droplet)
CCn1c(/N=C/c2ccccc2NS(=O)(=O)c2ccc(C)cc2)nc2ccccc21	MEKK3 PB1 HTS 137.0 | MEKK2wt confirm inactive | MEKK2mut confirm inactive | MEKK3-MEK5 inh inactive
CCOC(=O)C1CCN(C(=O)CCc2ccc(S(=O)(=O)NCC(C)C)cc2)CC1	MEKK2 mut-MEK5 26 | MEKK2wt confirm inactive | MEKK2mut confirm inactive | MEKK3-MEK5 inh inactive
Cc1nc2c(oc3ccc(Cl)cc32)c(=O)[nH]1	MEKK3 PB1 HTS 49.0[inhibitor] | MEKK2wt confirm inactive | MEKK2mut confirm inactive | MEKK3-MEK5 inh inactive
COc1cccc(NC(=O)c2nc3ncccn3n2)c1	MEKK2 WT-MEK5 2.0[inhibitor], MEKK3 PB1 HTS 2.0[inhibitor] | MEKK2wt confirm inactive | MEKK2mut confirm inactive | MEKK3-MEK5 inh inactive
Cc1cc(C)c(NC(=O)C2CCCN2C(=O)NC2CCCCC2)c(C)c1 (configuration not stated)	MEKK3 PB1 HTS 125.0 | MEKK2wt confirm inactive | MEKK2mut confirm inactive | MEKK3-MEK5 inh inactive
C#CCOCCOCCOCCNc1nc(N2CCN(C(=O)[C@H]([C@@H](C)CC)n3cc([C@@H](N)CC(C)C)nn3)CC2)nc(N2CCN(C(=O)[C@H](CCCCN)n3cc([C@@H](N)C(C)CC)nn3)CC2)n1 (some centres not stated)	MEKK2 WT-MEK5 146 | MEKK2wt confirm inactive | MEKK2mut confirm inactive | MEKK3-MEK5 inh inactive
COc1ccccc1NS(=O)(=O)c1cccc(C(=O)N/N=C2\CC(=O)CC(C)(C)C2)c1	MEKK3 PB1 HTS 142.0 | MEKK2wt confirm inactive | MEKK2mut confirm inactive | MEKK3-MEK5 inh inactive
Nc1nnn(CC(=O)N/N=C/C=C/c2ccccc2)n1	none
Cc1ccc(S(=O)(=O)NC(C(=O)OCC(=O)NC2CCS(=O)(=O)C2)C(C)C)cc1 (configuration not stated)	none
CCOc1ccc2c(c1)c(N=NC(N)=S)c(O)n2C	none
Cc1cccc(CN2CCN(CC(=O)NCCCN3CCN(c4ccc(F)cc4)CC3)C2=O)c1	MEKK2 WT-MEK5 180 | MEKK2wt confirm inactive | MEKK2mut confirm inactive | MEKK3-MEK5 inh inactive
CCOC(=O)c1c(NC(=O)C(=O)N/N=C/c2ccccc2O)sc2c1CCCCC2	MEKK3 PB1 HTS 137 | MEKK2wt confirm inactive | MEKK2mut confirm inactive | MEKK3-MEK5 inh inactive
CCCCn1c(N)c(N(CC)C(=O)CCNC(=O)NC23CC4CC(CC(C4)C2)C3)c(=O)[nH]c1=O	none
COc1cc2ccccc2cc1C(=O)NC(=S)Nc1cc(C(=O)O)ccc1C	MEKK3 PB1 HTS 129.0 | MEKK2wt confirm inactive | MEKK2mut confirm inactive | MEKK3-MEK5 inh inactive
COc1ccc(CN(CC(=O)NCc2ccccc2)C(=O)CCC(=O)Nc2nccs2)cc1	none
COC(=O)c1c(C)oc(C)c1S(=O)(=O)NC(C)(C)C	none
CC1(C)CC(=O)C(CC(=O)NC2CCCc3ccccc32)C(=O)C1 (configuration not stated)	none

Source: PubChem BioAssay (several laboratories)
